Experiments:
[1] = system: Cerebellum; test: Biodistribution in ddY mouse cerebellum at 3.7 MBq, iv after 30 mins by gamma counting; type: ADME, organism-based; details: in vivo, 0.5 h
Procedure, shortened: (§1)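 ddY male mice, seven weeks old, 20–25 g, received 3.7 MBq of tracer. Five animals per time point, up to 60 min, were killed by exsanguination. Blood and brain, or striatum and cerebellum, were excised, weighed and gamma-counted. Uptake is expressed as %ID/g of tissue.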

[2] = system: Striatum; test: Biodistribution in ddY mouse striatum at 3.7 MBq, iv after 30 mins by gamma counting; type: ADME, organism-based; details: in vivo, 0.5 h; procedure, shortened: as §1
[3] = system: Brain; test: Biodistribution in ddY mouse brain at 3.7 MBq, iv after 10 mins by gamma counting; type: ADME, organism-based; details: in vivo; procedure, shortened: as §1
[4] = system: Striatum; test: Drug uptake in Wistar rat striatum at 10 mM after 30 mins by autoradiography analysis counting in presence of donepezil; type: ADME, tissue-based; details: 0.5 h, 10000 µM
[5] = system: Striatum; test: Drug uptake in Wistar rat striatum at 2.2 […]/200 uL after 30 mins by autoradiography analysis; type: ADME, tissue-based; details: in vitro, 0.5 h
Procedure, shortened: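 Coronal brain sections (20 µm) from male Wistar rats were thaw-mounted on silane-coated slides. Sections were incubated with tracer in binding buffer for 30 min at 4°C, then washed with ice-cold buffer and water. They were exposed to imaging plates for 6 h alongside calibrated 11C standards.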

[6] = system: Brain; test: Biodistribution in ddY mouse brain at 74 MBq, iv after 10 to 30 mins by PET analysis; details: in vivo
[7] = system: Striatum; test: Biodistribution in ddY mouse striatum at 3.7 MBq, iv by gamma counting in presence of donepezil; details: in vivo

Row | Compound | Drug uptake [1] [% ID/g] | Drug uptake [2] [% ID/g] | Drug uptake [3] [% ID/g] | Drug uptake [4] | Drug uptake [5] | Drug uptake [6] | Drug uptake [7] [% ID/g]
1 | COc1ccc2c3c1O[C@@H]1C[C@H](O)C=C[C@]31CCN([11CH3])C2 | 1.5 | 1.5 | 2.1 | – | – | – | –
2 | COc1ccc2c3c1O[C@H]1C[C@@H](O)C=C[C@@]31CCN([11CH3])C2 | 1.7 | 2.1 | 2.1 | Not Active | Active | Active | 1.3

— ChEMBL document CHEMBL3098087, “Synthesis and evaluation of (-)- and (+)-[¹¹C]galanthamine as PET tracers for cerebral acetylcholinesterase imaging” (Bioorg Med Chem, 2014)
